Assay results collected from several papers.
Compare with care: the assays were run in different laboratories.
Target: Cyclin-dependent kinase 11A (CDK11A, Homo sapiens, UniProt Q9UQ88)
Read-out: binding
Residues used in one study (Q9UQ88 1-783): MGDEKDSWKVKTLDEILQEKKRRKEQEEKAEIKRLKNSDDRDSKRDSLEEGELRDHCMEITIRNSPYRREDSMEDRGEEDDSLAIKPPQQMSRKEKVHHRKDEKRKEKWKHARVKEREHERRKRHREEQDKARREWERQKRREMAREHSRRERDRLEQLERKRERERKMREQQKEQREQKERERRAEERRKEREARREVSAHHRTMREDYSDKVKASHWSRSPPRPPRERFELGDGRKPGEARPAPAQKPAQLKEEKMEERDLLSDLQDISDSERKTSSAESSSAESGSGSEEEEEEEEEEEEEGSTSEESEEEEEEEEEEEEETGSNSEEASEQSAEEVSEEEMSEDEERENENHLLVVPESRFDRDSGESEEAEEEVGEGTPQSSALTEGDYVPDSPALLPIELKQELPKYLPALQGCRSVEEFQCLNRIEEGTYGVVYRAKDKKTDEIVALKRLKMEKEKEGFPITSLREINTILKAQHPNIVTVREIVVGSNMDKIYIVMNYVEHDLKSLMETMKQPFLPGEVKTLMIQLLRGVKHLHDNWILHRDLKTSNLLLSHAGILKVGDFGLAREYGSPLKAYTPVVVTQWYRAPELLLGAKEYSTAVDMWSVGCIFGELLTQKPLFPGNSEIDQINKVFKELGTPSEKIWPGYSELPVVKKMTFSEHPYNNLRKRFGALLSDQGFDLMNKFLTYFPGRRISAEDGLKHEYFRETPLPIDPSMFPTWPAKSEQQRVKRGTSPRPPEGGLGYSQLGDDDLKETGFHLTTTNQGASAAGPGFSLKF

CNC(=O)[C@@H]1CC[C@@H](n2c(-c3ccc4cnccc4c3)nc3ccc(C(=O)NCc4cccc(C(N)=O)c4)cc32)C1 — remaining binding (competition with immobilised ligand; 1 µM): 100%
CSc1cccnc1N1CCN(Cc2nc3ccccc3[nH]2)CC1 — remaining binding (competition with immobilised ligand; 1 µM): 100%
c1cncc(-c2cccc(Nc3nccc(NC4CCCCC4)n3)c2)c1 — remaining binding (competition with immobilised ligand; 10 µM): 98%
NS(=O)(=O)c1cc(NC(=O)C2(c3ccccc3Cl)CC2)ccc1Oc1cccc(Cl)c1 — remaining binding (competition with immobilised ligand; 1 µM): 73%
F[C@@H]1CCN(c2nccc(-c3cnn4ncccc34)n2)C1 — remaining binding (1 µM): 100%
COc1cnc(Nc2cccc(S(N)(=O)=O)c2)nc1N1CCN(c2ccccc2)CC1 — remaining binding (competition with immobilised ligand; 1 µM): 93%
O=C(NCC1CCOCC1)c1n[nH]cc1NC(=O)c1c(F)cccc1F — remaining binding (competition with immobilised ligand; 1 µM): 91%
CN(C)c1nccc(-c2cnn3ncccc23)n1 — remaining binding (1 µM): 92%
Cn1cc(Cl)c2c(Oc3c(F)cc(Nc4cc(Cl)nc(N)n4)cc3F)ccnc21 — remaining binding (competition with immobilised ligand; 0.1 µM): 100%
N[C@@H]1CCN(c2nccc(-c3cnn4ncccc34)n2)C1 — remaining binding (1 µM): 98%
O=C(NCCCN1CCOCC1)c1ccc(Nc2ncc(Cl)c(-c3ccc(Cl)s3)n2)cc1 — remaining binding (competition with immobilised ligand; 1 µM): 23%
CN1CCN(c2cnc3c(C4CCN(C(=O)c5ccc(OC(F)(F)F)cc5N)CC4)ncnc3c2)CC1 — remaining binding (competition with immobilised ligand; 1 µM): 61%
COc1ccnn2ncc(-c3ccnc(N(C)C)n3)c12 — remaining binding (1 µM): 100%
CNC(=O)Nc1ccc2c(c1)[C@@]1(CC2)OC(=O)N(CC(=O)N(Cc2ccc(F)cc2)[C@@H](C)C(F)(F)F)C1=O — remaining binding (competition with immobilised ligand; 1 µM): 94%
Cc1cnn2ncc(-c3ccnc(N(C)C)n3)c2c1 — remaining binding (1 µM): 100%
C[C@@H](c1ccc(-n2cnc3c(N)ncnc32)cc1)N1CCc2nn(C)c(Cc3ccccc3)c2C1=O — remaining binding (competition with immobilised ligand; 0.1 µM): 100%
O=C(NCCCN1CCOCC1)c1ccc(Nc2nccc(-c3cc4ccccc4s3)n2)cc1 — remaining binding (competition with immobilised ligand; 1 µM): 56%
C[C@@H]1CCN(c2nccc(-c3cnn4ncccc34)n2)C1 — remaining binding (1 µM): 85%
O=C(c1ccc(Nc2ncc(Cl)c(-c3cc4ccccc4s3)n2)cc1)N1CCC(N2CCCC2)CC1 — remaining binding (competition with immobilised ligand; 1 µM): 85%
CCC(=O)N[C@@H]1CC[C@H](C(=O)N(C)c2ccc(-c3nc4ccccc4o3)cc2)C1 — remaining binding (competition with immobilised ligand; 1 µM): 100%
COc1ncc2cc3ccccc3nc2c1C#N — remaining binding (competition with immobilised ligand; 5 µM): 93%
